The values below come from ChEMBL document CHEMBL3875206, “Design, synthesis and biological evaluation of 4'-aminochalcone-rivastigmine hybrids as multifunctional agents for the treatment of Alzheimer's disease” (Bioorg Med Chem, 2017).

Data set [1] is described as follows: Inhibition of rat serum BuChE using butyrylthiocholine iodide as substrate incubated for 15 mins by Ellman's method. Summed up:
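Rat serum BuChE (25% serum) by Ellman method, butyrylthiocholine iodide 1 mmol/L, phosphate buffer pH 7.4, read at 405 nm. Compound concentrations varied, each in triplicate.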

Data set [2] can be described thus: Inhibition of Cu2+-mediated aggregation of amyloid beta (1-42) (unknown origin) at 25 uM after 24 hrs by thioflavin T fluorescence-based fluorimetric method relative to control. Format: functional. A digest of the protocol:
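HFIP-pretreated Aβ1-42 (25 µM) was incubated with Cu2+ (25 µM), with or without compound (25 µM final), in 20 mM HEPES/150 mM NaCl pH 6.6 at 37 °C for 24 h. 5 µM ThT in 50 mM glycine-NaOH pH 8.5 was then added. Fluorescence was read at ex 446/em 490 nm. Percent inhibition was taken versus no-inhibitor control after background subtraction, in triplicate.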

The nature of data set [3]: Antioxidant activity assessed as trolox equivalents of AAPH radical scavenging activity at 5 uM preincubated for 15 mins followed by AAPH addition measured every 60 sec for 90 mins by ORAC-FL assay. Format: functional. A digest of the protocol:
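Peroxyl radicals generated by AAPH (12 mM final) at 37 °C in phosphate buffer pH 7.4 with fluorescein (150 nM final). Sample and fluorescein were preincubated 15 min before AAPH addition. Fluorescence (ex 485/em 535 nm) was read every 60 s for 90 min.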

The target in data set [4] is T1, Amine oxidase [flavin-containing] B (Homo sapiens, UniProt P27338).
T1 sequence (P27338 whole entry): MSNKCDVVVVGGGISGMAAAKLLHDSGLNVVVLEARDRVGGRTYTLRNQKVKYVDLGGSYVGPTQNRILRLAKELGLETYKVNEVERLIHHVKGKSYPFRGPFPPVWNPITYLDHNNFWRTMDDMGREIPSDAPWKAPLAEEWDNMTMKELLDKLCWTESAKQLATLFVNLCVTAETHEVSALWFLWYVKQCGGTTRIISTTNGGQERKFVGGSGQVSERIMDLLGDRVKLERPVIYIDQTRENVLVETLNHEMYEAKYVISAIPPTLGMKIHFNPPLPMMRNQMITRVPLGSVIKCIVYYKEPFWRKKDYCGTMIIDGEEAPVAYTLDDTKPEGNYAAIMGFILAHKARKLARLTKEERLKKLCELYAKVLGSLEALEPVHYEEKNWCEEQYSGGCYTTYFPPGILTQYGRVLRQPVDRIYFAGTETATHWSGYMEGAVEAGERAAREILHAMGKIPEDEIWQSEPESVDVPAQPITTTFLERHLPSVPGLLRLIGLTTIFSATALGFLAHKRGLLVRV
Put plainly: Inhibition of recombinant human MAO-B expressed in baculovirus infected High 5 insect cells using kynuramine as substrate incubated for 30 mins by spectrofluorometric method. Format: cell-based.

A short description of data set [5]: Inhibition of rat serum BuChE at 50 uM using butyrylthiocholine iodide as substrate incubated for 15 mins by Ellman's method relative to control. To be noted: 0.25 h. Summed up: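 Ellman method with 25% rat serum as BuChE source, butyrylthiocholine iodide 1 mmol/L, phosphate buffer pH 7.4, absorbance at 405 nm. Compounds tested at 50 µM. […] Triplicate wells.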

Data set [6] addresses Amyloid-beta precursor protein (Homo sapiens) (UniProt P05067). Description: Inhibition of self-induced aggregation of amyloid beta (1-42) (unknown origin) at 25 uM after 24 hrs by thioflavin T fluorescence-based fluorimetric method relative to control. Summed up:
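Aβ1-42 was pretreated in HFIP, dried and stocked in DMSO. Aβ1-42 (25 µM final) was incubated with compound (25 µM final) in 50 mM phosphate buffer pH 7.4 at 37 °C for 24 h. 5 µM ThT in 50 mM glycine-NaOH pH 8.5 was then added. Fluorescence was read at ex 446/em 490 nm. Inhibition = (1−IFi/IFc)×100 after background subtraction, in triplicate.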

The species named for a further data set is Homo sapiens. Description: Selectivity index, ratio of IC50 for recombinant human MAO-A expressed in baculovirus infected High 5 insect cells to IC50 for recombinant human MAO-B expressed in baculovirus infected High 5 insect cells. A digest of the protocol:
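Recombinant human MAO-A or MAO-B (7.5 µg/mL) with kynuramine substrate in 100 mM potassium phosphate pH 7.4 (KCl-isotonic), <4% DMSO, 30 min at 37 °C. Stopped with 2 N NaOH. Single-point inhibition at 10 µM. IC50 from six-concentration sigmoidal curves, triplicate. SI = IC50(MAO-A)/IC50(MAO-B).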

Data set [7] has as its target T2, Amine oxidase [flavin-containing] A (Homo sapiens, UniProt P21397).
T2 sequence (P21397 whole entry): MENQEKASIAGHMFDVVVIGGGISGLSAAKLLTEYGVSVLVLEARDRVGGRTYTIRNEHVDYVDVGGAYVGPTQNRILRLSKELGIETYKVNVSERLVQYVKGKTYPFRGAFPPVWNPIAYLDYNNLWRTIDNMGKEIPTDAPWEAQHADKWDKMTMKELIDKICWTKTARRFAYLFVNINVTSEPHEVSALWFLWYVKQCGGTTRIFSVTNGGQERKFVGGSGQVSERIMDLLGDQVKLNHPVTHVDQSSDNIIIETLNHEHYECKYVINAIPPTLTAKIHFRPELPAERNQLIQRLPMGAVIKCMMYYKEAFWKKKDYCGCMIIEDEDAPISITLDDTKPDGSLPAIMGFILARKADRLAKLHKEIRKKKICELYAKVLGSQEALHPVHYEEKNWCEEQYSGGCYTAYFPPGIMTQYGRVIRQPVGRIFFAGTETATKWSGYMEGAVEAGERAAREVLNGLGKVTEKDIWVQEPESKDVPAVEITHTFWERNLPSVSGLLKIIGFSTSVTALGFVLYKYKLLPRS
Put plainly: Inhibition of recombinant human MAO-A expressed in baculovirus infected High 5 insect cells using kynuramine as substrate incubated for 30 mins by spectrofluorometric method.

Another data set deals with Acetylcholinesterase (Electrophorus electricus, UniProt O42275). Put plainly: Inhibition of electric eel AChE using acetylthiocholine iodide as substrate incubated for 15 mins by Ellman's method. Summed up: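 Ellman spectrophotometric assay: electric eel AChE 0.05 U/mL final, acetylthiocholine iodide 1 mmol/L, phosphate buffer pH 8.0, range of compound concentrations.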
Sequence of Acetylcholinesterase (O42275 whole entry): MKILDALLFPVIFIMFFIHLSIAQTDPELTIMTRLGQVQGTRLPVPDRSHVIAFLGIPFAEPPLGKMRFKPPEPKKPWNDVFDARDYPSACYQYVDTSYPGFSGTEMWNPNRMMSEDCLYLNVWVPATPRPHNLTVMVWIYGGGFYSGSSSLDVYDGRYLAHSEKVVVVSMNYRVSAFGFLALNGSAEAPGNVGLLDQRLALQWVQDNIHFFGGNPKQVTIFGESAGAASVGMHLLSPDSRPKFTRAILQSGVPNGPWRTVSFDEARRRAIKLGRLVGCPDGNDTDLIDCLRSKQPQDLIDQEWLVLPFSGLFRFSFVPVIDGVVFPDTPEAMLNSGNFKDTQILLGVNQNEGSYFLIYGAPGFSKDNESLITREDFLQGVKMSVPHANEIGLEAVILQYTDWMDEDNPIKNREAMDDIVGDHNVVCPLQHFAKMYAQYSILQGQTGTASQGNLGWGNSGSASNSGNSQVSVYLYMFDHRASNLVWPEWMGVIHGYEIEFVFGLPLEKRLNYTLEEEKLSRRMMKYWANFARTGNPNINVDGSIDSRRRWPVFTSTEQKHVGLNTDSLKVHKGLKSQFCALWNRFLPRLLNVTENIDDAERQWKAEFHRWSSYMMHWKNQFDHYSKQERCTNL

The target of data set [8] is T1, Amine oxidase [flavin-containing] B. Description: Potency index, ratio of iproniazid IC50 to compound IC50 for recombinant human MAO-B expressed in baculovirus infected High 5 insect cells.
Data set [9] has the same target. Put plainly: Potency index, ratio of rasagiline IC50 to compound IC50 for recombinant human MAO-B expressed in baculovirus infected High 5 insect cells.
A short description of data set [10]: Permeability of compound at 100 ug/ml after 18 hrs by PAMPA. Format: ADME. The note with it: read-out: permeability.
Data set [11] in a line: Metal chelating activity assessed as compound-Al3+ complex formation by measuring shift in maximum absorption wavelength at 37.5 uM after 30 mins by UV-vis spectrophotometric method. Type of data set: physicochemical. The note with it: 0.5 h. Summed up:
(§1)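 Difference UV-vis spectra (200-600 nm) of compound and metal salt (CuCl2 or AlCl3), each 37.5 µM final, after 30 min at room temperature. Spectra of metal alone and compound alone were subtracted from the mixture spectrum.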

In data set [12] the target is T2, Amine oxidase [flavin-containing] A. Description: Inhibition of recombinant human MAO-A expressed in baculovirus infected High 5 insect cells at 10 uM using kynuramine as substrate incubated for 30 mins by spectrofluorometric method relative to control. The note with it: 0.5 h. A digest of the protocol:
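Recombinant human MAO-A or MAO-B (7.5 µg/mL) with kynuramine substrate in 100 mM potassium phosphate pH 7.4 (KCl-isotonic), <4% DMSO, 30 min at 37 °C. Stopped with 2 N NaOH. 4-Hydroxyquinoline was measured fluorometrically (ex 310/em 400 nm) against a calibration curve. Single-point inhibition at 10 µM. IC50 from six-concentration sigmoidal curves, triplicate. SI = IC50(MAO-A)/IC50(MAO-B).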

The nature of data set [13]: Metal chelating activity assessed as mole fraction of compound required to show 1:1 stoichiometry for Cu2+-compound complex at 37.5 uM after 30 mins by UV-vis spectrophotometric method. Type of data set: physicochemical. To be noted: 0.5 h. A digest of the protocol:
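Molar ratio method: a methanol solution of compound (37.5 µM final) was titrated with CuCl2 (3.75-150 µM final). Absorbance at 474 nm was taken after subtracting CuCl2 and compound spectra and plotted against the compound mole fraction. The intersection of the linear segments gave the stoichiometry.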

Data set [14] has as its target Acetylcholinesterase (Electrophorus electricus) (UniProt O42275). Put plainly: Mixed-type inhibition of electric eel AChE at 2.5 to 10 uM using varying levels of acetylthiocholine iodide as substrate preincubated for 15 mins followed by substrate addition by Lineweaver-Burk plot analysis. Summed up:
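Kinetics with EeAChE in 0.1 M phosphate pH 8.0 with DTNB. Three inhibitor concentrations preincubated with enzyme 15 min at 37 °C, then acetylthiocholine added at 0.1–0.4 mM. Read at 412 nm. Weighted least-squares Lineweaver–Burk plots; slopes replotted against inhibitor concentration. No-inhibitor controls run in parallel.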

Data set [15] in a line: Metal chelating activity assessed as compound-Cu2+ complex formation by measuring shift in maximum absorption wavelength at 37.5 uM after 30 mins by UV-vis spectrophotometric method. Format: physicochemical. The note with it: 0.5 h. Summed up: as §1

Molecules are shown by their SMILES. Calls of active or inactive are those of the source. The rule behind the calls is not given here.

Sequence of Amyloid-beta precursor protein (Homo sapiens) (P05067 whole entry): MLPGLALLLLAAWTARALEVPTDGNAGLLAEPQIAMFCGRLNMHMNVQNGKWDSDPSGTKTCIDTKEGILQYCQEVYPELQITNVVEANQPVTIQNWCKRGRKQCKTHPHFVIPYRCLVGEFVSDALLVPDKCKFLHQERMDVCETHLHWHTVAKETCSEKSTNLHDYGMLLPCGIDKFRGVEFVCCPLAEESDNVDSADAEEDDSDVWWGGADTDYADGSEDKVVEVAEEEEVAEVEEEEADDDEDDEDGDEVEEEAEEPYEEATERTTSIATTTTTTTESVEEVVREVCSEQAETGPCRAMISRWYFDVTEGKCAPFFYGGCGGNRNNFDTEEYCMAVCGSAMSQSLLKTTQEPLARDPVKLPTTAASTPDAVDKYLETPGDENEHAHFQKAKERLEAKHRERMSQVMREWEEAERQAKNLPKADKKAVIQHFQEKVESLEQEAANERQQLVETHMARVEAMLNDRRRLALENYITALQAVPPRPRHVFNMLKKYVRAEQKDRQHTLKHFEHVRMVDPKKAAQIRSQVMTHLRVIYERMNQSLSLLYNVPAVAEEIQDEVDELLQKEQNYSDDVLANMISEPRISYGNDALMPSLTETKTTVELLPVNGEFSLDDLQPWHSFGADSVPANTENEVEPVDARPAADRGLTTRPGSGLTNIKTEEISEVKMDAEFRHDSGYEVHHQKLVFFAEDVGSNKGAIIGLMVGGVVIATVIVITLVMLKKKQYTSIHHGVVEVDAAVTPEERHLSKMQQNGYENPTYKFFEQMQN
Sequence of Acetylcholinesterase (Electrophorus electricus) (O42275 24-633 limits assumed): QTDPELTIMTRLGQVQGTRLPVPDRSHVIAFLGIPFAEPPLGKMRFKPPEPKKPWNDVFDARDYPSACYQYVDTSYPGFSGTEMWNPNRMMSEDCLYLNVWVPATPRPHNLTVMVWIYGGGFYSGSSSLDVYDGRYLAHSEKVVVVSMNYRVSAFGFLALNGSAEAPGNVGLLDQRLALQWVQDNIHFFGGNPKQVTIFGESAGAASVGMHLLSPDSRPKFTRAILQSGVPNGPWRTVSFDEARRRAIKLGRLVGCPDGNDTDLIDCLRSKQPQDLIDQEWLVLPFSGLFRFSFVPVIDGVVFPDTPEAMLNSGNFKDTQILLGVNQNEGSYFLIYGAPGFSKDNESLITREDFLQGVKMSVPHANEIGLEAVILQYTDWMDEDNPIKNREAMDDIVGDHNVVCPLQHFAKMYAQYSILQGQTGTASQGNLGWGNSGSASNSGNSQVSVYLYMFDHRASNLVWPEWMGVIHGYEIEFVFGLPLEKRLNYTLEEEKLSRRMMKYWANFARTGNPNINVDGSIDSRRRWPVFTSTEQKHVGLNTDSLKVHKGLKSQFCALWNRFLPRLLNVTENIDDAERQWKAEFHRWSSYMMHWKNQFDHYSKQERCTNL

In the case of `CCN(C)C(=O)Oc1cccc([C@H](C)N(C)C)c1` [RIVASTIGMINE], in [1], the IC50 came to 2.86 µM.

Regarding `CN(C)c1ccc(/C=C/C(=O)c2ccc(O)cc2O)cc1`, the results for the inhibition in data set [2] and in data set [6] were 60.1% and 77.7%, respectively. For the same molecule, in data set [3], the Activity came out at 2 µMequiv/µM. In addition, the IC50 is 0.31 µM in data set [4], 4.06 µM in [7] and 78.2 µM at Acetylcholinesterase. Further, the “inhibition (INH)” value in data set [5] is under 10%. For the same molecule, in the data set filed under Homo sapiens, the Ratio IC50 came out at 13.4.

With `CN(C)c1ccc(/C=C/C(=O)c2ccc(OC(=O)N3CCCC3)cc2O)cc1`, the entries for the “Ratio IC50” value in [8] and in data set [9] were over 26.7 and 2, respectively. For the same molecule, the inhibition was determined as 79.7% in data set [2] and 89.5% in data set [6]. Further, the Activity is 2.83 µMequiv/µM in [3], “Active” in [11], 0.98 molar ratio in [13] and “Active” in [15]. Further, the figures for the IC50 (in data set [4]; at Acetylcholinesterase) were 0.29 µM and 4.91 µM, respectively. Also, the Papp at 18 h, 100 ug/ml in [10] amounted to 7.03 ×10⁻⁶ cm/s. Also, in data set [12], the inhibition at 10 µM turned out to be 12.8%. For the same molecule, in [5], the “inhibition (INH)” value is under 10%. In addition, the inhibition result in [14] is “Active”.

For the molecule `CN(C)C(=O)Oc1ccc(C(=O)/C=C/c2ccc(N(C)C)cc2)c(O)c1`, the inhibition in data set [2] was 77.9%; in [6] it was 90.8%. Besides, the Activity in [3] is 2.62 µMequiv/µM. The IC50 in [4] was found to be 2.48 µM; in data set [7] it was 10.2 µM; at Acetylcholinesterase it was 32.6 µM. Also, the “inhibition (INH)” value in data set [5] is reported as under 10%. Besides, the Ratio IC50 in the data set filed under Homo sapiens is 4.11.
